Our source for the IC50 and inhibition values is ChEMBL document CHEMBL5252540, “3-Aroyl-1,4-diarylpyrroles Inhibit Chronic Myeloid Leukemia Cell Growth through an Interaction with Tubulin” (ACS Med Chem Lett, 2017).

Structures can show the parent of a compound that is named as a salt.

One experiment relates to MCF7. As to the kind of experiment: Cytotoxicity against human MCF7 cells assessed as cell growth inhibition incubated for 3 days by trypan blue exclusion assay. Format: functional, cell-based. To be noted: MCF7, 72 h. In short, it runs like this:
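MCF-7 human breast carcinoma cells; growth inhibition; triplicate experiments.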

Another experiment addresses Tubulin. The experiment can be described thus: Inhibition of tubulin (unknown origin) polymerization preincubated for 15 mins followed by GTP addition by turbidity based spectrophotometer analysis. Format: protein-complex assay, Homo sapiens.
Another experiment concerns the target Tubulin (Homo sapiens) (UniProt P68371+Q9H4B7+P0DPH7+P68366+Q13509+Q71U36+P04350+Q3ZCM7+P07437+P68363+Q9BQE3+Q6PEY2+Q13885+Q9BVA1+Q9BUF5). The experiment can be described thus: Inhibition of [3H]colchicine binding to tubulin (unknown origin) at 5 uM incubated for 10 mins relative to control. Format: protein-complex assay.
In the next experiment the test system is OVCAR-8. As to the kind of experiment: Cytotoxicity against human OVCAR-8 cells assessed as cell growth inhibition incubated for 3 days by trypan blue exclusion assay. Format: functional, cell-based. The conditions noted are these: OVCAR-8, 72 h.
Another experiment concerns NCI/ADR-RES. As to the kind of experiment: Cytotoxicity against human NCI/ADR-RES cells overexpressing p-glycoprotein assessed as cell growth inhibition incubated for 3 days by trypan blue exclusion assay. Format: functional, cell-based. The conditions noted are these: 72 h.
The subject of experiment [1] is LAMA-84. The experiment can be described thus: Antiproliferative activity against human LAMA-84 cells assessed as cell growth inhibition incubated for 48 hrs by MTT assay. The conditions noted are these: LAMA-84, 48 h. Background: Formazan colour is commonly taken as a measure of viable cells.
In experiment [2] the test system is LAMA-84. As to the kind of experiment: Antiproliferative activity against human LAMA-84 cells overexpressing BCR/ABL assessed as cell growth inhibition.
In another experiment the test system is KU812 cell line. The experiment can be described thus: Antiproliferative activity against human KU812 cells expressing BCR/ABL assessed as cell growth inhibition. The format is functional, cell-based. In short, it runs like this:
(§1)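 KU812 or LAMA84 CML blast-crisis cells (BCR/ABL-expressing) exposed to increasing doses for 48 h; proliferation read by MTT assay; triplicate experiments.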

For experiment [3], the system named is LAMA-84. The experiment can be described thus: Antiproliferative activity against human LAMA-84 cells expressing BCR/ABL assessed as cell growth inhibition. The format is functional, cell-based. In a few lines:
as §1

In the case of `COc1cc(C(=O)c2cn(-c3ccccc3)cc2-c2ccccc2)cc(OC)c1OC`, the IC50 – broadly, the concentration that inhibits the measured activity by half – in the experiment with MCF7 amounted to 35 nM; against Tubulin it was 1100 nM. The inhibition (as a rule, the change of the read-out against control, counted positive when it falls) on Tubulin (Homo sapiens) is 66%.
In the case of `COc1cc(C(=O)c2cn(-c3ccccc3)cc2-c2ccccc2F)cc(OC)c1OC`, the IC50 turned out to be 30 nM with MCF7 and 580 nM against Tubulin. The same compound returned an inhibition on Tubulin (Homo sapiens) of 72%.
Regarding `COc1cc(C(=O)c2cn(-c3ccccc3)cc2-c2cccc(N)c2)cc(OC)c1OC`, the IC50 came out at 28 nM in the experiment with MCF7, 390 nM against Tubulin, 190 nM with OVCAR-8 and 110 nM with NCI/ADR-RES. On Tubulin (Homo sapiens), this compound returned an inhibition of 57%.
For `COc1cc(C(=O)c2cn(-c3ccccc3)cc2-c2ccc(F)cc2)cc(OC)c1OC`, the IC50 amounted to 78 nM with MCF7 and 760 nM at Tubulin. The compound also showed an inhibition on Tubulin (Homo sapiens) of 47%.
On to `COc1cc(C(=O)c2cn(-c3ccccc3)cc2-c2cccc(C)c2)cc(OC)c1OC`, for which the figures for the 50% inhibitory concentration (IC50) in the experiment with MCF7 and at Tubulin were 450 nM and 1600 nM, respectively. The compound further registered an inhibition on Tubulin (Homo sapiens) of 5.7%.
Take `Cc1ccc(NC(=O)c2ccc(CN3CCN(C)CC3)cc2)cc1Nc1nccc(-c2cccnc2)n1` [IMATINIB MESYLATE]: the IC50 in the experiment on LAMA-84 [1] and in the experiment with LAMA-84 [2] was 100 nM throughout.
Regarding `COc1cc(C(=O)c2cn(-c3ccc(F)cc3)cc2-c2ccccc2)cc(OC)c1OC`, the IC50 with MCF7 came out at 15 nM; against Tubulin, 1300 nM; with OVCAR-8, 180 nM; in the experiment with NCI/ADR-RES, 110 nM. The same compound showed an inhibition at Tubulin (Homo sapiens) of 62%.
As to `COc1cc(C(=O)c2ccn(-c3cccc(N)c3)c2)cc(OC)c1OC`, the IC50 in the experiment with KU812 cell line and with LAMA-84 [3] was 28 nM in each case.
